ChEMBL document CHEMBL1123052, “Structure-activity relationships for prazosin and WB 4101 analogues as alpha 1-adrenoreceptor antagonists” (J Med Chem, 1985)
Structures can show the parent of a compound that is named as a salt.

Tests used:
Rattus norvegicus = species on record: Rattus norvegicus; experiment: (§1) Alpha-2-adrenoceptor blocking activity was determined by antagonism of clonidine induced depression of the twitch responses of the field stimulated prostatic portion of the vas deferens and the potency was expressed as pA2.; type: functional; settings: read-out: pA2 (converted)
[1] = Selectivity as the ratio of pA2 value against alpha 1 receptor to that of alpha-2 receptor.
Summary of the method: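 Ratio computed as the antilog of the α1 pA2 minus the α2 pA2. The α1 pA2 came from rat epididymal vas deferens against norepinephrine, and the α2 pA2 from field-stimulated prostatic vas deferens against clonidine.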

[2] = molecular target: T1, Adrenergic receptor alpha-1 (Rattus norvegicus, UniProt P15823+P23944+P43140); experiment: Alpha-1 adrenergic receptor blocking activity was assessed by antagonism of (-)-norepinephrine induced contractions of the epididymal portion of the vas deferens and the potency was expressed as pA2.; type: functional, tissue-based
T1 sequence (P15823 whole entry): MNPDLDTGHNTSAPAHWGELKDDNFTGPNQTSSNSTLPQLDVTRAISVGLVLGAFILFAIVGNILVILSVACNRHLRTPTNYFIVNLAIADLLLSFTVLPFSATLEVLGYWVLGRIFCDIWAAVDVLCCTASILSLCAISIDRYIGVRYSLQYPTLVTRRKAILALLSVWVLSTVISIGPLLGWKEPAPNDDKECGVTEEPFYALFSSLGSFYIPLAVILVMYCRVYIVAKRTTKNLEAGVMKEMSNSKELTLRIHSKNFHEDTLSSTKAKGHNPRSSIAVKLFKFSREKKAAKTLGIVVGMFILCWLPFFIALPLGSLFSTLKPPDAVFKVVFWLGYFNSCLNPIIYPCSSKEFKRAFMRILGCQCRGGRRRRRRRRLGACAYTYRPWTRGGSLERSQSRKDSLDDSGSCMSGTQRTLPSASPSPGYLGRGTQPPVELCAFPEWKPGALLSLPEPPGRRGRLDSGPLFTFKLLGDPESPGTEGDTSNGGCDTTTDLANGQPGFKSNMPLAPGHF
T1 sequence (P23944 whole entry): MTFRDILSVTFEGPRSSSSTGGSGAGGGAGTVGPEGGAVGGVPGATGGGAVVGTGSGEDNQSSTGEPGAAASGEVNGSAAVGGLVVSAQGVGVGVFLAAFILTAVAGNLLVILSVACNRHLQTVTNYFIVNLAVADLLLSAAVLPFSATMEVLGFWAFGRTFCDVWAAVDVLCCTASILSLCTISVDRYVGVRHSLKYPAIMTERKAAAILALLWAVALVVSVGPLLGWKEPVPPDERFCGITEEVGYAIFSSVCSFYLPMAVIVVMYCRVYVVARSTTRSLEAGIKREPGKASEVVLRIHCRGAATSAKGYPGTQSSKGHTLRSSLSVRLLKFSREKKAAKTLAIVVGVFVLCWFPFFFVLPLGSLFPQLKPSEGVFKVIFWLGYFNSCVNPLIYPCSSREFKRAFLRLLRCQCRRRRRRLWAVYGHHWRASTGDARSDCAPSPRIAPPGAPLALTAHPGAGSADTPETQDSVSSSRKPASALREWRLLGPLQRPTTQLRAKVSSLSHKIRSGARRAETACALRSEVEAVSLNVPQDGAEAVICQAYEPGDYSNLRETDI
T1 sequence (P43140 whole entry): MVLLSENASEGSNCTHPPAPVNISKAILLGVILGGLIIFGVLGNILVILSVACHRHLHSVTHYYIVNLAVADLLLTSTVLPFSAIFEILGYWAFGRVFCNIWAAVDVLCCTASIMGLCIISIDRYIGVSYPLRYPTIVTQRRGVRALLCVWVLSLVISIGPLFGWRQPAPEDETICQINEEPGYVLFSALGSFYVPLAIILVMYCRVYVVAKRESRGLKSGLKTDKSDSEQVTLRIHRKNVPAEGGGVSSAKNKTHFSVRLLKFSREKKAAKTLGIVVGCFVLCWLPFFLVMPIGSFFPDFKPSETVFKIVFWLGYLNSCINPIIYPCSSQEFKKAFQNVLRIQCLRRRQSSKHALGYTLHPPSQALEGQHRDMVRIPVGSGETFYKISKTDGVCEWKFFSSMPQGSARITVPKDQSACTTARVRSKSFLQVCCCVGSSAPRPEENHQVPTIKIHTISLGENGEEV
Summary of the method: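 Male albino rat (175–200 g) epididymal vas deferens, 14 mm, in Krebs at 37 °C gassed 95% O2–5% CO2, 0.4 g load, with propranolol 1 μM, cocaine 10 μM, deoxycorticosterone acetate 40 μM. ≥1 h equilibration. Cumulative norepinephrine curves: second as control, third after 30 min antagonist. Time-matched untreated tissues. Schild pA2 from EC50 dose ratios, three antagonist concentrations, n≥5 each.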

[3] = molecular target: T1, Adrenergic receptor alpha-1; experiment: Alpha-1-Adrenoceptor blocking activity as antagonism of (-)-norepinephrine induced contractions of epididymal vas deferens; type: functional, tissue-based
[4] = molecular target: T2, Adrenergic receptor alpha-2 (Rattus norvegicus, UniProt P22086+P19328+P22909); experiment: as §1; type: functional, tissue-based
T2 sequence (P22086 whole entry): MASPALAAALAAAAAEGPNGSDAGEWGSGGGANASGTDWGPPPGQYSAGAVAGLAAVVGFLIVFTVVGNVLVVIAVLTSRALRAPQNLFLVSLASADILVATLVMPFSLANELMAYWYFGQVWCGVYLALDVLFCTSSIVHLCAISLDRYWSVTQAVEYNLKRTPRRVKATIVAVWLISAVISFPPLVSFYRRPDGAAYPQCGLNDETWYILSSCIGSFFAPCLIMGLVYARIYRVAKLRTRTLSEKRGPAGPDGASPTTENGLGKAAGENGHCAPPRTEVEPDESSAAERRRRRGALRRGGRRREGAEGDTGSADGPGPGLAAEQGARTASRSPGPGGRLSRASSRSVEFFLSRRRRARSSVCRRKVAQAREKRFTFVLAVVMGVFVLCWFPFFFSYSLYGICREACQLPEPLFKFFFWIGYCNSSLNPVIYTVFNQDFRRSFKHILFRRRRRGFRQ
T2 sequence (P19328 whole entry): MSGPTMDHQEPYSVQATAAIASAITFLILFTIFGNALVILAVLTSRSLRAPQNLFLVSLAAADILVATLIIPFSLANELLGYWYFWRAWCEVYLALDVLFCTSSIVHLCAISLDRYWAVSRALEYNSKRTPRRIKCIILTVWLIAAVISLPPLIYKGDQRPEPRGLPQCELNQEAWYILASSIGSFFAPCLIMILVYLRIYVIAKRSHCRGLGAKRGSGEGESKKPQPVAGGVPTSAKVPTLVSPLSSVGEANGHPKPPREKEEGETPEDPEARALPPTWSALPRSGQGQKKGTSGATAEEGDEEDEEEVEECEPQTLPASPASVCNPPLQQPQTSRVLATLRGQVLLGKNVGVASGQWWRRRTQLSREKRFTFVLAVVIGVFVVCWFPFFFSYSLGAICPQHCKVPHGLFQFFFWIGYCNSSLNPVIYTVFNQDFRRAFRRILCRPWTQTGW
T2 sequence (P22909 whole entry): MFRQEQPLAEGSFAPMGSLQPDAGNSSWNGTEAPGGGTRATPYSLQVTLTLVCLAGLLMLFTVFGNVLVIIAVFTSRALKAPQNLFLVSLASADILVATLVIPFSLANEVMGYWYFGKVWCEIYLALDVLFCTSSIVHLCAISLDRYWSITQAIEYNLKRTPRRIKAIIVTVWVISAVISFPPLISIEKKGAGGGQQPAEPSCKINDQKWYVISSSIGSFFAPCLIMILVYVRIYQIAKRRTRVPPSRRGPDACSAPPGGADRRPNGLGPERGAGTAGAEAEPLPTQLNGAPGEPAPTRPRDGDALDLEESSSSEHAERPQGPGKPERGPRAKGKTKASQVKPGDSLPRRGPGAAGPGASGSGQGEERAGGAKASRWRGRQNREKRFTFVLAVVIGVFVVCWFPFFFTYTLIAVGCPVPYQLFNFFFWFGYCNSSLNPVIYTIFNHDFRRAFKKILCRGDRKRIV
Summary of the method: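 Field stimulation 0.1 Hz, 3-ms pulses, 10–35 V. Propranolol, cocaine and deoxycorticosterone present. After 1 h, one tissue was given antagonist for 30 min and the contralateral tissue served as control. Clonidine curves for 50% twitch inhibition gave dose ratios. Three concentrations (two if limited above 30 μM), n≥5; Schild or van Rossum pA2.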

SMILES | Kb (Rattus norvegicus) | Selectivity ratio [1] | pA2 [2] | pA2 [3] | pA2 [4]
Cl.O=C(c1ccco1)N1CCN(CC2COc3ccccc3O2)CC1 (stereo unspecified) | 525 nM | 0.59 | 6.05 |  | 
COc1cccc(OC)c1OCCN1CCN(C(=O)c2ccco2)CC1.Cl | 19500 nM | 55 |  | 6.45 | 
COc1cc2nc(NCCOc3c(OC)cccc3OC)nc(N)c2cc1OC.Cl | 1150 nM | 87 |  | 7.88 | 
COc1cccc(OC)c1OCCNCC1COc2ccccc2O1 (stereo unspecified) [2- (2,6-DIMETHOXYPHENOXYETHYL)AMINOMETHYL-1,4-BENZODIOXANE HYDROCHLORIDE (WB 4101)] | 513 nM | 347 |  |  | 
COc1cc2nc(N(C)CCN(C)C(=O)c3ccco3)nc(N)c2cc1OC.Cl | 4270 nM | 65 |  | 7.18 | 
Cl.O=C(NCCNCC1COc2ccccc2O1)c1ccco1 (stereo unspecified) | 1410 nM | 22 |  | 7.19 | 
COc1cc2nc(N(C)CCOc3c(OC)cccc3OC)nc(N)c2cc1OC.Cl |  | 89 |  | 7.86 | 5.91
COc1cc2nc(NCC3COc4ccccc4O3)nc(N)c2cc1OC.Cl (stereo unspecified) | 676 nM | 11 |  | 7.22 | 
COc1cc2nc(NCCNC(=O)c3ccco3)nc(N)c2cc1OC.Cl | 6030 nM | 3890 |  | 8.81 | 
